WT yeast gro inh: growth inhibition of WT yeast, mitochondrial fusion screen; inhibition, % at 10 µM; 2.1% of 190,000 active; mitochondrial fusion phenotypic screen, WT strain; in the data active = inhibition above about 58%; tested in S. cerevisiae
ROMK mod: modulates human ROMK potassium channel activity. P48048. Tet-inducible ROMK, thallium flux fluorescence; actives lie on both sides. B-score at 10 µM. 2% of 130,000 active;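 active = signal ratio slope over the read window, or its plate-corrected B-score, at least 3 SD from the plate mean, either direction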;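 also: B-score of the F/F0 ratio slope over 7 to 12 s after thallium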
Target sequence (P48048 whole entry, looked up): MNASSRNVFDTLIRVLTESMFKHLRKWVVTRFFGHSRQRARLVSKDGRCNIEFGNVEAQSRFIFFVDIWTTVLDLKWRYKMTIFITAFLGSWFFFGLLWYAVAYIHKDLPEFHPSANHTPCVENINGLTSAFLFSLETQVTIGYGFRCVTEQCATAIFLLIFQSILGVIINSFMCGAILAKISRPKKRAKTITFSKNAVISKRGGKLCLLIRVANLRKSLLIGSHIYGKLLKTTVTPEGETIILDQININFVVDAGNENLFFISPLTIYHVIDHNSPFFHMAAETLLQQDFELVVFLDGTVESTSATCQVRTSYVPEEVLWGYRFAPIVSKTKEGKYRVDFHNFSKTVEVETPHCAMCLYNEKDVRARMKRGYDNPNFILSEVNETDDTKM
Diaph act CS: activates diaphorase or chemically reduces, flagging diaphorase assay artifacts | activation factor at 20 µM | Diaphorase/resazurin coupled assay, resorufin fluorescence, 16 min; stronger effect = higher value; 1 = vehicle wells, 0 = NADH-free wells | 0.005% of 190,000 active;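 active = diaphorase activity raised at least twofold by the compound at 20 µM; inactive = activation factor below 2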
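Material: Purified diaphorase enzyme from Clostridium kluyveri | Buffer or medium: 50 mM HEPES pH 7.4 with 4.542 mM MgCl2, 0.005% Tween 20 | Times: 16 min enzyme reaction, ambient temperature | Signal: Red resorufin fluorescence at 544/590 nm excitation/emission | Measure: Increased resorufin signal from activators or reducing compounds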
KCC2 mod: KCC2 (human) Cl- transport modulation | 2.2% of 190,000 active | KCC2 cells, thallium flux FluoZin-2 fluorescence | Q9H2X9 | B-score of Tl+ flux slope (higher = more flux/activation; lower = inhibition) at 10 µM;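 active = thallium flux slope and its plate-corrected score both differing from the plate sample mean at a set confidence after two filtering rounds, in either direction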;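 also: slope of fluorescence scaled to starting intensity during 10 to 20 s after thallium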
Diaphorase inh: counter-screen for diaphorase-based assays: diaphorase inhibitors and chemical oxidizers; AID 1217; 0.69% of 190,000 active; diaphorase resazurin-to-resorufin fluorescence, NADH, 16 min; bacterial (C. kluyveri) enzyme, not human; inhibition, % at 20 µM;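 active = primary screen inhibition at 20 µM above a set limit, cut at about 50% in these data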;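 also: plate controls were DMSO with full reaction for no effect and wells lacking NADH for full effect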
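System: Diaphorase enzyme from Clostridium kluyveri | Amount: Enzyme working solution with 0.14 U/mL diaphorase | Benchmarks: No-NADH positive control and DMSO neutral control | Signal: Fluorescence of resorufin formed from resazurin, Ex 544/Em 590 nm | Schedule: 16-min room-temperature incubation before reading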
L major viab: inhibitors of Leishmania major promastigote growth. Leishmania major promastigotes, resazurin fluorescence viability. inhibition, % at 10 µM. 9% of 200,000 active. AID 1063; in the data active = inhibition above about 50%;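 also: promastigotes grown with compound for 44 hours at 28 °C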
Starred values were filed as active, the others as inactive; . = not tested or not shown. The list is not random: actives were taken first. Their share in the collection is about 12%.

SMILES	WT yeast gro inh	ROMK mod	Diaph act CS	KCC2 mod	Diaphorase inh	L major viab
COc1cc2c(cc1OC)-c1c3c(cc4c1[C@@H](C2)N(C)CC4)OCO3	-2	-1.2	0.9	0.004	11	97*
COc1ccc(-n2c(O)c(C(C)=NCCCn3ccnc3)c(=O)[nH]c2=O)cc1	-2	.	0.9	-0.018	6	-3
COc1ccc(C)cc1NC(=O)N1CCC2(CC1)OCCO2	22	0.12	0.9	-0.95	6	-1
COc1cc2c(cc1O)C[C@H]1NCCc3cc4c(c-2c31)OCO4	4	-0.074	0.7	-0.33	28	99*
Cc1ccc(N2CCN(CCc3ccccc3)CC2)cc1	2	.	1	-3.1	4	84*
O=C1C=Cc2ccccc2C1=O	2	.	0.2	-0.47	78*	-10
CN1CCC(OC(=O)C2c3ccccc3Oc3ccccc32)CC1	3	-1.2	0.9	-1.2	7	86*
CC(=O)OC[C@]12CCC(C)=C[C@H]1O[C@@H]1[C@H](O)[C@@H](OC(C)=O)[C@@]2(C)[C@]12CO2	.	.	.	-0.036	.	.
Brc1ccc2[nH]cc(/C=N/N3CCCCC3)c2c1	-22	-0.26	0.8	0.31	24	6
C=CCN1C(=O)/C(=C/c2cccs2)C(=O)NC1=S	-5	.	1	1.4	2	16
Cn1c(O)c(C=NCCCCCCCCCCC(=O)O)c(=O)n(C)c1=O	.	.	.	-0.73	.	.
O=[N+]([O-])c1ccc(N2CCNCC2)cc1NCc1ccco1	-19	.	0.9	-0.8	6	101*
COC(=O)C(O)(c1cn(C)c2ccccc12)C(F)(F)F (stereo unspecified)	7	.	0.9	0.89	8	2
CC1CN=C(Nc2ccc(F)c(Cl)c2)S1 (stereo unspecified)	.	.	.	0.0062	.	.
Cc1cccc(OCC(=O)N2CCN(Cc3ccc([N+](=O)[O-])cc3)CC2)c1	-9	-1.3	.	-0.39	.	58*
COc1cc([C@@H]2c3cc4c(cc3[C@@H](OC)[C@H]3COC(=O)[C@H]23)OCO4)cc(OC)c1O	.	.	.	0.019	.	.
CCC(=NCc1cccnc1)c1c(O)n(Cc2ccccc2)c(=O)[nH]c1=O	-14	.	0.8	-1.1	16	10
Cc1ccc(C)c(OCC(=O)N2CCN(Cc3ccc4c(c3)OCO4)CC2)c1	8	-1.2	.	-1.3	.	20
COc1ccc(C(=O)C2CCCN(Cc3cnc(C)s3)C2)cc1OC (stereo unspecified)	-9	0.2	0.8	.	15	81*
CCC12CN3CCN(CC(C3)/C1=N/NC(=O)c1ccncc1)C2	-14	0.19	0.8	0.033	15	-2
O=C(O)c1nonc1-c1nonc1C(=O)O	-6	.	0.9	0.02	15	-1
Cc1ccc(OCC(=O)Nc2ccc(Cl)cc2C(=O)c2ccccc2)cc1	2	-0.42	0.9	-0.39	12	25
CN1CCN(c2ccc([N+](=O)[O-])c(NCc3ccco3)c2)CC1	-6	-0.7	0.8	-0.017	16	100*
CCCn1c(C(=O)c2ccc(OC)cc2)nc2ccccc21	-5	-0.81	0.7	-1.6	29	8
COc1cc(/C=C(/C)[N+](=O)[O-])ccc1OCc1ccccc1Cl	56	-0.14	0.9	0.039	15	100*
SMILES	WT yeast gro inh	ROMK mod	Diaph act CS	KCC2 mod	Diaphorase inh	L major viab
O=C1NC(=S)N(Cc2ccco2)C(=O)/C1=C\c1cccs1	15	1.2	0.1	-0.58	90*	-5
CCOC(=O)c1c(C)n(Cc2ccccc2)c2ccc(O)cc12	-20	-0.086	0.6	0.39	42	-1
CC(=O)OC1(c2ccc(C)cc2)CN2CCC1c1ccccc12 (stereo unspecified)	-2	0.21	1	.	-2	9
N#CCCn1cc(C(=O)Nc2ccccc2Cl)c(-c2ccc([N+](=O)[O-])cc2)n1	5	-0.55	0.8	-0.56	20	10
CC(=O)OC(C)(C)/C=C/C(=O)[C@](C)(O)[C@H]1[C@H](O)C[C@@]2(C)[C@@H]3CC=C4[C@H](C[C@H](O)C(=O)C4(C)C)[C@]3(C)C(=O)C[C@]12C	5	4.7*	1	1.3	2	52*
CN1CCN(c2ccc([N+](=O)[O-])c(NCC3CCCO3)c2)CC1 (stereo unspecified)	0	.	0.9	0.0005	7	-1
Cc1ccc(OCC(=O)N2CCN(Cc3ccc([N+](=O)[O-])cc3)CC2)cc1	.	.	.	-1	.	.
CCOC(=O)C(O)(c1ccc(NC(=O)Oc2ccccc2)cc1)C(F)(F)F (stereo unspecified)	-15	.	0.9	0.43	8	0
COc1ccc2cc(C(=O)C3CCCN(C4CCOCC4)C3)ccc2c1 (stereo unspecified)	5	-1.1	0.9	-0.092	12	99*
Cc1cc(OC(=O)N(C)C)n(-c2ccccc2)n1	.	.	.	0.061	.	.
Nc1cc(N2CCNCC2)ccc1[N+](=O)[O-]	2	-1.3	0.9	-0.55	11	1
CCN(c1ccc(C(O)(C(=O)OC)C(F)(F)F)cc1)S(=O)(=O)c1ccccc1 (stereo unspecified)	8	.	0.8	-1.1	16	99*
COc1ccc(OCC(=O)N2CCN(Cc3ccc(SC)cc3)CC2)cc1	-4	-0.74	.	0.0058	.	84*
N#Cc1ccc(OCC(=O)N2CCN(Cc3ccc4c(c3)OCO4)CC2)cc1	-4	-0.8	0.9	0.58	11	76*
CCCCN1C(=O)C(C2c3ccccc3C(=O)N2Cc2ccccc2)C(=O)NC1=S (stereo unspecified)	-5	.	0.8	-0.32	17	-15
CCn1c(O)c(/C(C)=N/N2CCCCC2c2cccnc2)c(=O)[nH]c1=S (stereo unspecified)	24	.	0.8	-1.1	20	11
N/C(=N\[N+](=O)[O-])N1CCN(C(=O)c2ccccc2)CC1	-3	-0.66	1	0.65	-5	2
NC(N)=N/N=C/c1cn(-c2ccccc2)nc1-c1cccs1	16	-2.4	1.4	-1.3	-36	101*
CN1CCN(c2ccc([N+](=O)[O-])c(N3CCCCC3)c2)CC1	-10	-0.41	0.9	-1	12	94*
CCC(C#N)(CC)P(=S)(c1ccccc1)c1ccccc1	52	1.8	0.9	0	15	100*
CC(=O)OC1(c2ccccc2)CCN(C)C(C)C1C (stereo unspecified)	-20	.	0.9	1.4	14	-2
COc1ccc(CCNCc2ccc(F)cc2)cc1OC	13	-0.43	0.9	0.21	8	50*

Assay outcomes (PubChem)
